Assay outcomes from PubChem BioAssay.
E-sel inducer = E-selectin induction in HUVECs, primary screen, imaging, HUVEC, immunofluorescence imaging, single point; activation, % at 7.58 µM; P16581; normalized: neutral wells 0, TNF-alpha wells 100; 260,000 compounds, 0.37% hits;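 active means mean E-selectin-positive cell signal at least 10% of the positive control, reached in at least 60% of replicates, without over 20% cell loss; inconclusive means no rule given, readout overlaps actives, possibly toxicity-flagged; inactive means the rest, including those meeting only one limit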
Target sequence (P16581 whole entry, looked up): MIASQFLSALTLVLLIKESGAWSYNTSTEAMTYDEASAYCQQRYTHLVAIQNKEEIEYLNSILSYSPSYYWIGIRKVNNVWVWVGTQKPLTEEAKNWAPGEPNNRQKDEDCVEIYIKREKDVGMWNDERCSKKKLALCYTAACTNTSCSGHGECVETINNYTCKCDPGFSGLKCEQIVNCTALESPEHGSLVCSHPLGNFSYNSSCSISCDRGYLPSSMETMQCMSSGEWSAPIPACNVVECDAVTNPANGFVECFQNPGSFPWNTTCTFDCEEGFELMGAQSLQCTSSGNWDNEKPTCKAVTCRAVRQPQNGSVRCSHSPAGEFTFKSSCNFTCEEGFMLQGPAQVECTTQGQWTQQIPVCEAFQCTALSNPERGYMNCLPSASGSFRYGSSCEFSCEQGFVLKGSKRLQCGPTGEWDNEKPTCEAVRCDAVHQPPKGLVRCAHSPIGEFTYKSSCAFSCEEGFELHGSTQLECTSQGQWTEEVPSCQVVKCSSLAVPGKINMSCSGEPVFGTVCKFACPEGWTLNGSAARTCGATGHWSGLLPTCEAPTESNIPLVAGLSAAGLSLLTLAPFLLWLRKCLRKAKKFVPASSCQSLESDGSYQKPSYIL
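Test system: HUVEC | Signal: Immunofluorescence imaging | Read-out: Percent E-selectin-positive cells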
Statin myotox sup = suppressors of statin myotoxicity in C2C12 myotubes, primary screen, cell-based, single point, plate reader; C2C12 myotubes + simvastatin, ATP luminescence, 48 h; scaled: DMSO 0, geranylgeraniol control 100; rescue of ATP level, % at 7.49 µM; 330,000 compounds, 0.78% hits;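 active means mean ATP rescue above about 67%, or every replicate alone reaching that limit, limit read from the data, passing the limit was not always enough; inconclusive means no clear call, values can overlap the other calls; inactive means mean under the limit and some replicate under it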;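 further: myotubes were challenged with 10 µM simvastatin during compound exposure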
FGF22 binding = binders of human FGF22 protein, primary screen, FGF22 synaptogenesis inhibitor project, biophysical, thermal shift, single point. 340,000 compounds, 1.5% hits. activity (Tm shift, normalised), % at 9.99 µM. AID 651658, 2012. Fibroblast growth factor 22 (Homo sapiens), Q9HCT0. recombinant FGF22 thermal shift, SYPRO orange fluorescence; percent of sucrose octasulfate shift, DMSO zero;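 active means mean Tm shift, scaled 0 neutral to 100 positive control, at about 1.3% or above, every replicate too, limit read from the data; inconclusive means no clear call, values can overlap the other calls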
PglD DTNB = C. jejuni PglD acetyltransferase inhibitors, primary screen, biochemical, DTNB colorimetric, single point; 360,000 compounds, 0.098% hits; inhibition, % at 12.5 µM; AID 602405, 2012; purified PglD enzyme, DTNB colorimetric CoA detection; UDP-N-acetylbacillosamine N-acetyltransferase PglD (Campylobacter jejuni); in the data active means inhibition above about 16%, passing the limit was not always enough; inconclusive means no clear call, values can overlap the other calls
Xi reactivation = activators of inactive X chromosome reactivation, primary screen, imaging, XiGFP fibroblasts, GFP high-content imaging, set 2 | AID 743238, 2013 | 360,000 compounds, 0.055% hits | activation, % at 7.58 µM | XiGFP mouse fibroblasts, % GFP-positive cells imaging, 3 d; cells co-treated with 5-aza-dC sensitizer; scaled so ellipticine positive control = 100%;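 active means mean normalized replicate activation at least 10% and every replicate at or above 10%; inconclusive means only one of the two criteria met; inactive means mean below 10% and not all replicates reach 10%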
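Assay system – SV40-immortalized XiGFP fibroblast cells, line 68-5-11 · Buffer or medium – DMEM supplemented with 5-aza-dC as sensitizing agent · Dosing – one concentration, pinned · Benchmarks – positive control ellipticine, 6 µM final · Times – 3 days compound exposure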
DENV2 CPE = inhibitors of DENV2 cytopathic effect, primary screen, cell-based, plate reader, single concentration; DENV2-infected cells, cytopathic effect rescue; AID 651640, 2012; 350,000 compounds, 1.7% hits; CPE inhibition, % at 9.99 µM; in the data active means CPE inhibition above about 20%, passing the limit was not always enough; inconclusive means no clear call, values can overlap the other calls; tested in BHK-21 cells
Hits are given with their value; – = inactive; ? = inconclusive; · = not tested or not shown. Sampled rows, rich in hits. Any-hit rate of the full collection: about 3.3%.

SMILES	E-sel inducer	Statin myotox sup	FGF22 binding	PglD DTNB	Xi reactivation	DENV2 CPE
Cc1ccc(S(=O)(=O)N(C)C[C@H]2Oc3ccc(NC(=O)CCCN(C)C)cc3CC(=O)N([C@@H](C)CO)C[C@@H]2C)cc1	–	–	–	–	–	–
C[C@H](CO)N1C[C@H](C)[C@@H](CN(C)CC2CC2)Oc2c(NC(=O)C3CCOCC3)cccc2C1=O	–	–	–	–	–	–
Cc1noc(C)c1NC(=O)Nc1ccc2c(c1)C(=O)N([C@@H](C)CO)C[C@@H](C)[C@H](CN(C)C(=O)Nc1c(C)noc1C)OCCCC[C@@H](C)O2	–	·	–	–	–	30
Cc1ccccc1S(=O)(=O)N1CCCCN2[C@H](CO)[C@H](c3ccc(-c4cncnc4)cc3)[C@@H]2C1	–	·	–	–	–	36.1
O=C(Nc1ccc(Br)cc1)c1cccc(N2C(=O)CCC2=O)c1	–	–	–	–	–	–
CCOC(=O)n1c(=O)n(Cc2cccc(F)c2)c2ccccc21	·	·	–	·	–	–
Cc1ccc(S(=O)(=O)N(C)C[C@@H]2Oc3ncc(-c4ccc(F)cc4)cc3C(=O)N([C@H](C)CO)C[C@@H]2C)cc1	–	–	–	–	–	–
O=C(Nc1ccc(F)cc1)Nc1ccc2c(c1)[C@H]1C[C@H](CC(=O)N3CCCCC3)O[C@@H](CO)[C@H]1O2	–	–	–	–	–	21.2
O=C(C[C@H]1C=C[C@@H](NC(=O)c2ccncc2)[C@@H](CO)O1)Nc1ccccc1	–	·	·	·	–	–
CCNC(=O)C[C@H]1CC[C@@H]2[C@H](COC[C@@H](O)CN2C(=O)Nc2ccc(Cl)c(Cl)c2)O1	–	–	–	–	–	–
CS/C(=C/[N+](=O)[O-])Nc1cccc2c1C(C)CC2(C)C (stereo not given)	·	·	44	·	–	–
O=C(c1ccccc1F)N1C[C@H]2[C@@H](c3ccccc31)[C@@H](CO)N2C(=O)c1ccccc1	–	–	–	–	–	–
CNC[C@@H]1OCCCC[C@H](C)Oc2ccc(NC(=O)Nc3ccc(F)cc3)cc2C(=O)N([C@H](C)CO)C[C@H]1C	–	–	·	·	–	·
O=C(Cc1ccccc1)N1CC[C@@H]2[C@H]1c1cc(Br)ccc1N[C@@H]2CO	–	–	–	–	–	–
COC1=C(Nc2ccccc2)C(=O)C(OC)=C(Nc2ccccc2)C1=O	–	–	44	–	–	–
O=C(C1CCCC1)N1CC[C@@H]2[C@H](CO)Nc3ccc(C4=CCCCC4)cc3[C@@H]21	50	·	·	·	–	–
O=C(CCCc1ccccn1)c1ccc(-c2ccccc2)cc1	–	–	44	–	–	–
O=C(CN1C(=O)c2cccc3cccc(c23)C1=O)NCCCO	63.5	–	–	–	–	–
Cc1noc(C)c1NC(=O)Nc1cccc2c1O[C@@H](CN(C)C(=O)Nc1ccc3c(c1)OCO3)[C@H](C)CN([C@@H](C)CO)C2=O	–	–	–	–	–	?
CN1CCN(C(=O)C[C@@H]2CC[C@H]3[C@H](COc4ccc(NC(=O)C5CCCC5)cc4C(=O)N3C)O2)CC1	–	·	·	·	–	25
c1ccc(-c2cc(N3CCCCCC3)n[nH]2)cc1	·	93	·	–	·	·
CCN(CC)c1ccc(/C=N/NC(=O)Cc2ccc(OC)c(OC)c2)cc1	36	·	–	·	–	–
S=C(NC1CC1)N1CCCc2ccccc21	–	·	–	·	–	54
O=C(Nc1ccc(F)cc1)Nc1ccc2c(c1)[C@H]1C[C@@H](CC(=O)N3CCOCC3)O[C@H](CO)[C@H]1O2	–	–	–	–	–	–
COc1cc(/C=C2/SC(=S)N(CC(=O)Nc3cccnc3)C2=O)cc(OC)c1OC	·	·	·	·	–	·
c1ccc(Cc2nnc(-c3ccccc3)o2)cc1	·	·	·	–	·	·
CCc1cc(Cn2nc(-c3ccccc3C)cc2C(=O)O)on1	–	–	–	–	–	24.7
CCCN1CN(Cc2ccco2)c2nc3ccccc3n2C1	·	88.8	·	–	·	·
C[C@H]1CN([C@@H](C)CO)C(=O)c2cc(NC(=O)Cn3cnnn3)ccc2O[C@H]1CN(C)Cc1ccc(-c2ccccc2)cc1	–	–	·	–	–	33
